In the library only some 1.6% were active in any assay of this set; here they are far more common.
PAD4 inh: PAD4 (human) enzyme inhibition; Q9UM07; recombinant PAD4, RCA probe fluorescence polarization; inhibition, % at 6.36 µM; 330,000 tested, 0.41% active; AID 485272;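 active means percent inhibition above a cutoff equal to the mean of all tested compounds plus 3 SD, cut at about 15% in these data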;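 further: 0% = PAD4 with RCA probe and DMSO and 100% = probe without PAD4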
TDP2 absorb: TDP2 (human) inhibition, absorbance primary screen | inhibition, % at 12.8 µM | 370,000 tested, 0.34% active | recombinant TDP2, T5PNP hydrolysis, p-nitrophenol absorbance 415 nm;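 active means inhibition above the mean of all tested compounds plus 3 SD, set per campaign, cut at about 25% in these data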;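 further: 0% = DMSO with enzyme and 100% = buffer with substrate but no TDP2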
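Evaluation: % inhibition relative to enzyme-containing and enzyme-free wells. Material: recombinant human TDP2. Benchmarks: enzyme-free and DMSO wells. Timing: enzyme reaction with compound for 2 h at 37 °C. Compound dosing: 12.8 µM only. Measured by: p-Nitrophenol epi absorbance. Reagent: T5PNP substrate at 5 mM, a TopII-DNA adduct mimic. Replication: single well per compound.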
UCH37 DUB inh: inhibitors of human deubiquitinating enzyme UCH37. Q9Y5K5. purified proteasome/UCH37, Ub-AMC cleavage fluorescence. inhibition, % (concentration not given with the values). 330,000 tested, 0.33% active;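 active means mean inhibition over replicate wells above about 20%, limit read from the data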;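 further: 0% = compound-free wells with enzyme and 100% = wells lacking proteasome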
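Material: human UCH37 enzyme supplied as purified proteasome complex. Measure: % inhibition of Ub-AMC cleavage fluorescence. Medium: pH 7.4 Tris-HCl (50 mM) with ovalbumin, ATP-MgCl2, DTT. Times: 30 min preincubation with enzyme, 25 min cleavage at room temperature. Detection: AMC fluorescence intensity at 355/460 nm.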
GSTO1 inh: blocks human GSTO1 in RBBP9 counter-screen. recombinant GSTO1, activity-based probe fluorescence polarization. inhibition, % at 5.96 µM. 300,000 tested, 1.1% active. AID 1974;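 active means inhibition above the campaign mean inhibition plus 3 SD, cut at about 35% in these data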;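 further: 0% = GSTO1-1 with DMSO and 100% = wells lacking GSTO1-1 enzyme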
CTSL1 counter: cathepsin L1 inhibition, PFM18AAP counter-screen. recombinant F. hepatica cathepsin L1, Z-Leu-Arg-MCA fluorescence. inhibition, % at 5.96 µM. 300,000 tested, 0.49% active;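 active means inhibition above the mean of all tested compounds plus 3 SD, set per screening campaign, cut at about 17% in these data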;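 further: 0% = plate median of test compound wells and 100% = 1 µM Z-Phe-Ala-diazomethylketone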
HKDC1 inh: blocks human hexokinase HKDC1 activity; recombinant HKDC1, G6PDH/diaphorase resazurin coupled fluorescence; inhibition, % at 20 µM; 340,000 tested, 0.16% active; AID 493160;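 active means inhibition above about 35% when tested at 20 µM, limit read from the data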;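 further: plate controls were DMSO wells with enzyme for no effect and DMSO wells lacking enzyme for full effect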
Target sequence (Q2TB90 whole entry, looked up): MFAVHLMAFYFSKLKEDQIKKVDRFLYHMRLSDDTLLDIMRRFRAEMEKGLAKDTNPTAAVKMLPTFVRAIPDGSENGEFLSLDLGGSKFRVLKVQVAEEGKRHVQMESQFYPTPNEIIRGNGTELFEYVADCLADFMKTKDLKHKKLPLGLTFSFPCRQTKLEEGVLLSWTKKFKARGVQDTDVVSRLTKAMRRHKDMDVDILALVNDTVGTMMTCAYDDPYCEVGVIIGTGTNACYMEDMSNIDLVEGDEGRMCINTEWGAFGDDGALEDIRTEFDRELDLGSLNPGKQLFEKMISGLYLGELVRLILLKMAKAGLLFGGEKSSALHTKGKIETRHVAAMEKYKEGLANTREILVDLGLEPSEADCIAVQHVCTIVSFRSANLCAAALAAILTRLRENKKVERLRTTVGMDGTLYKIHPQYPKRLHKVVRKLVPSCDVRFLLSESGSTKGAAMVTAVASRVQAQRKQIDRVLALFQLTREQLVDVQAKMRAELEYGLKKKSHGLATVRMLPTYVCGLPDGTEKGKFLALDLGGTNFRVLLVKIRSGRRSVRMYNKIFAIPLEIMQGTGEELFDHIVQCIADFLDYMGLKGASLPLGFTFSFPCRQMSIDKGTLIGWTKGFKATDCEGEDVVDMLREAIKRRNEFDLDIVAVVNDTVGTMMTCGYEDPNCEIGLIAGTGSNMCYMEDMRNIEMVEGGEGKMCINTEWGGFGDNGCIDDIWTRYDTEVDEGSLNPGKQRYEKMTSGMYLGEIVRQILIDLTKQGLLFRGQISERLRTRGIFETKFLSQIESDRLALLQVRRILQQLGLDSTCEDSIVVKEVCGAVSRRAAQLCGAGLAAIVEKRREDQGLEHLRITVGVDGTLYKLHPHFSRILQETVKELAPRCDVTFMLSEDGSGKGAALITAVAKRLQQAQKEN
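Test system: recombinant HKDC1 (HK5) hexokinase enzyme, produced in-house; Amount: enzyme 5 µg/mL final; Buffer or medium: Tris pH 8.0 buffer with MgCl2, Tween-20, BSA, BME; Reagent: glucose and ATP substrates; Doses: 20 µM test compound, 1% DMSO; Incubation: 90 min reaction incubation at room temperature, dark; Detection: resorufin fluorescence at 613 nm.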
* marks the source's active call; other numbers are inactive results.

COc1cccc2c(=O)c3c([nH]c12)OC(C)(C)C3 was read as PAD4 inh 4, TDP2 absorb -4, UCH37 DUB inh 2, GSTO1 inh 2, CTSL1 counter -2 and HKDC1 inh 4.
Screening Cc1ccsc1C=C1C(=O)c2ccccc2C1=O returned PAD4 inh -6, TDP2 absorb 2, UCH37 DUB inh 5, GSTO1 inh 37*, CTSL1 counter 1 and HKDC1 inh 9.
Screening COc1cc2c3nnc(-c4ccc(F)cc4)c-3cn(Cc3cccc(C)c3)c2cc1OC returned PAD4 inh -6, TDP2 absorb -5, UCH37 DUB inh -71, GSTO1 inh 0, CTSL1 counter 3 and HKDC1 inh 0.
O=C(CN1C(=O)/C(=C\c2ccco2)SC1=S)Nc1ccc(O)cc1C(=O)O was read as PAD4 inh -18, TDP2 absorb 24, UCH37 DUB inh 9, GSTO1 inh 24, CTSL1 counter 0 and HKDC1 inh 17.
Screening CC(C)(C)OC(=O)[C@H](Cc1ccccc1)NC(=O)c1nc[nH]c1C(=O)NCc1ccccc1 returned PAD4 inh 1, TDP2 absorb -2, UCH37 DUB inh 1, GSTO1 inh 6, CTSL1 counter 2 and HKDC1 inh 3.
Cn1nc(C(F)(F)F)c(-c2ccc(Br)cc2)c1NC(=O)c1ccco1 was read as PAD4 inh -1, TDP2 absorb 3, UCH37 DUB inh 5, GSTO1 inh 1, CTSL1 counter 29* and HKDC1 inh 1.
Screening COc1ccc(C=NOC/C(O)=C(\C#N)c2nc3ccccc3[nH]2)cc1OC returned UCH37 DUB inh 2.
COCCn1c(-c2cccs2)csc1=Nc1cccnc1 was read as PAD4 inh -3, TDP2 absorb -5, UCH37 DUB inh 2, GSTO1 inh -5, CTSL1 counter 19* and HKDC1 inh 7.
For CC(=O)CS(=O)(=O)c1ccc(Oc2ccc(S(=O)(=O)CC(C)=O)cc2)cc1 the results were PAD4 inh -19, TDP2 absorb 3, UCH37 DUB inh 4, GSTO1 inh -28, CTSL1 counter 24* and HKDC1 inh -3.
Cc1ccc2[nH]c3c(=O)n(CC(=O)NCc4ccco4)ncc3c2c1 was read as PAD4 inh -1, TDP2 absorb 5, UCH37 DUB inh -5, GSTO1 inh 36*, CTSL1 counter 1 and HKDC1 inh 0.
`CC1(OC(=O)c2ccc(Cl)nc2)C(=O)C=C2C=C(c3ccc(C#N)cc3)OC=C2C1=O` (centres undefined) gave PAD4 inh 1, GSTO1 inh 36* and CTSL1 counter 1.
O=C(Cn1cnc([N+](=O)[O-])n1)NN=Cc1ccc(O)cc1O was read as UCH37 DUB inh 8.
Screening O=C(CCC1CCCCC1)NCc1ccc(F)cc1 returned PAD4 inh -1, TDP2 absorb 6, UCH37 DUB inh 1, GSTO1 inh 2, CTSL1 counter -2 and HKDC1 inh 0.
CCCCn1c(SCC(N)=O)nc2c(sc3ccccc32)c1=O was read as PAD4 inh 2, TDP2 absorb 1, UCH37 DUB inh -2, GSTO1 inh 50*, CTSL1 counter 5 and HKDC1 inh 3.
`Cc1ccccc1-c1cc(C(=O)NCc2ccc(OC(F)(F)F)cc2)nn1CC1CC(c2cccc([N+](=O)[O-])c2)=NO1` (centres undefined) gave PAD4 inh 3, TDP2 absorb -8, UCH37 DUB inh 2 and HKDC1 inh -2.
CCC(=NNC(=O)C(N)=O)c1ccccc1O was read as UCH37 DUB inh 3.
`CN1C(=O)C(=NOC(=O)c2ccccc2Br)c2ccccc21` gave UCH37 DUB inh 1.
O=C(CNC(=O)C1CCCCC1)OCC(=O)c1ccc(Cl)s1 was read as PAD4 inh 1, TDP2 absorb -1, UCH37 DUB inh 1, GSTO1 inh -13, CTSL1 counter 18* and HKDC1 inh -8.
CCOC(=O)C(Cc1ccc(O)cc1)NC(=O)CNC(=O)C(CC(C)C)NC(=O)OC(C)(C)C (centres undefined) was read as PAD4 inh 5, TDP2 absorb -13, UCH37 DUB inh 1, GSTO1 inh 9, CTSL1 counter 29* and HKDC1 inh -5.
Cc1cc2c(C)cc(=O)[nH]c2cc1NC(=O)CCl was read as PAD4 inh -2, TDP2 absorb -4, GSTO1 inh 71*, CTSL1 counter 3 and HKDC1 inh 6.
For O=C1C(=O)N(c2nccs2)C(c2ccccc2)/C1=C(\O)c1ccc2c(c1)OCCO2 (centres undefined) the results were PAD4 inh -8, GSTO1 inh 4 and CTSL1 counter 4.
`Cc1ccc(C=NNc2nc3ccccc3s2)o1` gave UCH37 DUB inh 5.
O=C1C2C3C=CC(C3)C2C(=O)N1CNc1ccc(O)cc1 (centres undefined) was read as PAD4 inh 33*, GSTO1 inh 93* and CTSL1 counter 71*.
Screening O=C(O)c1cccc(S(=O)(=O)Nc2ccc3[nH]c(=O)[nH]c3c2)c1 returned PAD4 inh -10, TDP2 absorb 12, UCH37 DUB inh 3, GSTO1 inh -37, CTSL1 counter 4 and HKDC1 inh 5.
For COc1cc(/C=C2\CCCc3c2nc2ccccc2c3C(=O)O)cc(Br)c1O the results were PAD4 inh -5, TDP2 absorb 7, UCH37 DUB inh 4, GSTO1 inh -2, CTSL1 counter 2 and HKDC1 inh 5.
For CNCc1ccccc1Sc1cccc(O)c1 the results were PAD4 inh 2, TDP2 absorb -2, UCH37 DUB inh 5, GSTO1 inh 4, CTSL1 counter 0 and HKDC1 inh -1.
For CN(C)/C=C/C(=O)c1ccc(Cl)cc1 the results were PAD4 inh -2, TDP2 absorb 3, UCH37 DUB inh 15, GSTO1 inh -1, CTSL1 counter -3 and HKDC1 inh -8.
CSc1ccc(C=NNC(=O)c2cccc(Cl)c2)cc1 was read as UCH37 DUB inh -5.
CC(=NN1C(=O)c2ccccc2NC1c1ccco1)c1ccccc1O (centres undefined) was read as UCH37 DUB inh 0.
For CCCCC1=CC2=CC(=O)C(C)(OC(=O)c3cnc4ccccc4n3)C(=O)C2=CO1 (centres undefined) the results were PAD4 inh 31*, GSTO1 inh 29 and CTSL1 counter -3.
`CC(C(=O)NCC1CCCCC1)N1CCc2ccccc2C1` (centres undefined) gave PAD4 inh -2, TDP2 absorb 3, UCH37 DUB inh -1, GSTO1 inh -2, CTSL1 counter -7 and HKDC1 inh -2.
Cn1cnnc1SCc1ccc(-c2ccc(Br)cc2)o1 was read as PAD4 inh -12, TDP2 absorb -1, UCH37 DUB inh -6, GSTO1 inh 8, CTSL1 counter 60* and HKDC1 inh -5.
For O=C(NN=Cc1cccc(C(F)(F)F)c1)C1CCN(c2ncc(C(F)(F)F)cc2Cl)CC1 the results were UCH37 DUB inh -1.

Compound activity deposited in PubChem by several laboratories.
